Source: ChEMBL document CHEMBL3393048, “Discovery of potent cytotoxic ortho-aryl chalcones as new scaffold targeting tubulin and mitosis with affinity-based fluorescence” (J Med Chem, 2014)
Active and inactive are the calls of the source. The calls are words filed in the database; no cut-off is given here.

Experiments:
[1] = Antiproliferative activity against vincristine-resistant human HCT8 cells after 48 hrs by SRB method; type: functional, cell-based; details: HCT-8, 48 h
How it was run: (§1)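 SRB assay. Cells in DMEM high glucose with 10% FBS were seeded at 5000/well and grown 24 h; a day-0 plate was fixed at that point. Compounds were added in triplicate for 48 h. Cells were fixed with TCA at 4 °C for 1 h, stained with 0.4% SRB, and the dye was solubilized in 10 mM Tris pH 10.4. OD was read at 515 nm with day-0 OD subtracted. IC50 came from nonlinear regression of dose–response curves from at least two independent experiments.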

MCF7 [2] = assay: Drug resistance index, ratio of IC50 for doxorubicin-resistant human MCF7 cells to IC50 for human MCF7 cells; type: functional
How it was run: (§2)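 Drug resistance index = IC50 in the resistant line / IC50 in its parental line. […] Pairs: A549/CDDP vs A549, MCF-7/DOX vs MCF-7, A2780/TAX vs A2780, HCT-8/VCT vs HCT-8.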

A549 [3] = assay: Antiproliferative activity against cis-platinum-resistant human A549 cells after 48 hrs by SRB method; type: functional, cell-based; details: A549, 48 h; how it was run: as §1
MCF7 [4] = assay: Antiproliferative activity against doxorubicin-resistant human MCF7 cells after 48 hrs by SRB method; type: functional, cell-based; details: MCF7, 48 h
How it was run: (§3)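 SRB assay. Cells in DMEM high glucose with 10% FBS were seeded at 5000/well and grown 24 h; a day-0 plate was fixed at that point. Compounds were added in triplicate for 48 h. IC50 came from nonlinear regression of dose–response curves from at least two independent experiments.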

A549 [5] = assay: Drug resistance index, ratio of IC50 for cis-platinum-resistant human A549 cells to IC50 for human A549 cells; type: functional; how it was run: as §2
Tubulin (Homo sapiens) [6] = biological target: T1, Tubulin (Homo sapiens) (UniProt P68371+Q9H4B7+P0DPH7+P68366+Q13509+Q71U36+P04350+Q3ZCM7+P07437+P68363+Q9BQE3+Q6PEY2+Q13885+Q9BVA1+Q9BUF5); assay: Displacement of (E)-3-(4-(Dimethylamino)phenyl)-1-(4'-fluoro[1,1'-biphenyl]-2-yl)prop-2-en-1-one from tubulin (unknown origin) by fluorescence assay; type: protein-complex assay
How it was run: (§4)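 Competition assay. Tubulin (4 μM) and probe (8 μM) in general tubulin buffer at 37 °C were incubated until fluorescence plateaued (about 30 min; excitation 430, emission 510 nm). Competitors were then added at 0–80 μM and kinetics recorded at 37 °C. The stable F/F0 ratio was plotted against competitor concentration and fitted.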

A2780 [7] = assay: Antiproliferative activity against taxol-resistant human A2780 cells after 48 hrs by SRB method; type: functional, cell-based; details: A2780, 48 h; how it was run: as §3
A549 [8] = assay: Induction of apoptosis in human A549 cells assessed as early apoptotic cells at 0.25 uM after 48 hrs by Annexin V-FITC/propidium iodide staining-based flow cytometry (reference value: 0.47%); type: functional
A549 [9] = assay: Cell cycle arrest in human A549 cells assessed as accumulation at G2/M phase at 31.25 nM after 24 hrs by Hoechst 33342 staining-based ArrayScanVTI analysis; type: functional
A549 [10] = assay: Induction of apoptosis in human A549 cells assessed as necrotic cells at 0.25 uM after 48 hrs by Annexin V-FITC/propidium iodide staining-based flow cytometry (reference value: 0.06%); type: functional
A549 [11] = assay: Induction of apoptosis in human A549 cells assessed as viable cells at 0.25 uM after 48 hrs by Annexin V-FITC/propidium iodide staining-based flow cytometry (reference value: 99.37%); type: functional; details: A549, 48 h, read-out: Activity
A549 [12] = assay: Antiproliferative activity against human A549 cells after 48 hrs by SRB method; type: functional, cell-based; details: A549, 48 h; how it was run: as §1
A549 [13] = assay: Induction of apoptosis in human A549 cells assessed as late apoptotic cells at 0.25 uM after 48 hrs by Annexin V-FITC/propidium iodide staining-based flow cytometry (reference value: 0.10%); type: functional
A2780 [14] = assay: Drug resistance index, ratio of IC50 for taxol-resistant human A2780 cells to IC50 for human A2780 cells; type: functional; how it was run: as §2
HepG2 = assay: Antiproliferative activity against human HepG2 cells after 48 hrs by SRB method; type: functional, cell-based; details: HepG2, 48 h; how it was run: as §3
A2780 [15] = assay: Antiproliferative activity against human A2780 cells after 48 hrs by SRB method; type: functional, cell-based; details: A2780, 48 h; how it was run: as §3
[16] = Drug resistance index, ratio of IC50 for vincristine-resistant human HCT8 cells to IC50 for human HCT8 cells; type: functional, HCT-8; how it was run: as §2
MCF7 [17] = assay: Antiproliferative activity against human MCF7 cells after 48 hrs by SRB method; type: functional, cell-based; details: MCF7, 48 h; how it was run: as §3
SW480 = assay: Antiproliferative activity against human SW480 cells after 48 hrs by SRB method; type: functional, cell-based; details: SW480, 48 h; how it was run: as §3
[18] = Antiproliferative activity against human CNE2 cells after 48 hrs by SRB method; type: functional, cell-based; details: CNE-2, 48 h; how it was run: as §3
A549 [19] = assay: Cell cycle arrest in human A549 cells assessed as accumulation at G2/M phase at 7.81 to 250 nM after 24 hrs by Hoechst 33342 staining-based ArrayScanVTI analysis; type: functional
How it was run: (§5)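 A549 cells were seeded at 5000/well, cultured overnight, then treated 24 h over a 7.81–250 concentration series. Cells were fixed in prewarmed paraformaldehyde 10 min, permeabilized with Triton X-100, and nuclei stained with Hoechst 33342. Imaging was by ArrayScan VTI high-content analysis. Phase percentage = cells within a gated fluorescence intensity / total cells counted.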

[20] = Antiproliferative activity against human HCT8 cells after 48 hrs by SRB method; type: functional, cell-based; details: HCT-8, 48 h; how it was run: as §3
A549 [21] = assay: Cell cycle arrest in human A549 cells assessed as accumulation at G2/M phase at 125 nM after 24 hrs by Hoechst 33342 staining-based ArrayScanVTI analysis; type: functional; how it was run: as §5
Tubulin = assay: Inhibition of tubulin polymerization (unknown origin) by DAPI staining-based fluorescence microscopy; type: protein-complex assay, Homo sapiens
How it was run: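 Purified tubulin (99% pure; 20 μM as supplied) mixed with compound in general tubulin buffer (80 mM PIPES pH 6.9, 2.0 mM MgCl₂, 0.5 mM EGTA) with 1 mM GTP, 20% glycerol and DAPI reporter. Polymerization tracked kinetically at 37 °C as fluorescence rise (ex 360, em 450 nm). Duplicate wells per concentration. IC50 from at least two independent experiments.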

A549 [22] = assay: Induction of microtubule disruption in human A549 cells assessed as multinucleation at 31 nM after 24 hrs by DAPI staining-based immunofluorescence microscopy; type: cell-based
Tubulin (Homo sapiens) [23] = biological target: T1, Tubulin (Homo sapiens); assay: Displacement of (E)-3-(4-(Dimethylamino)phenyl)-1-(4'-fluoro[1,1'-biphenyl]-2-yl)prop-2-en-1-one from tubulin (unknown origin) at 2 uM by fluorescence assay; type: protein-complex assay; how it was run: as §4
A549 [24] = assay: Induction of microtubule disruption in human A549 cells assessed as massive and dotted microtubule disorder formation at 31 nM after 24 hrs by DAPI staining-based immunofluorescence microscopy; type: cell-based
A549 [25] = assay: Antimitotic activity in human A549 cells assessed as inhibition of microtubule reassembly in interphase cells at 31 nM incubated for 24 hrs followed by cold treatment for 1 hr measured after 15 mins warm up by DAPI staining-based immunofluorescence microscopy; type: functional, cell-based
How it was run: (§6)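 A549 cells, 6 × 10⁴ per confocal dish, grown 24 h, then exposed 24 h (vehicle 0.5% DMSO, 37 °C). Dishes were held on ice 1 h to depolymerize microtubules, then rewarmed at 37 °C for 0, 5, 10 or 15 min. Cells were fixed in prewarmed paraformaldehyde 15 min and permeabilized with Triton X-100. […] Imaged by confocal microscopy.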

Tubulin (Homo sapiens) [26] = biological target: T1, Tubulin (Homo sapiens); assay: Binding affinity to tubulin (unknown origin) by fluorescence assay in presence of DTNB; type: protein-complex assay
Tubulin (Homo sapiens) [27] = biological target: T1, Tubulin (Homo sapiens); assay: Binding affinity to tubulin (unknown origin) after 30 mins by fluorescence assay; type: protein-complex assay
How it was run: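 Intrinsic fluorescence on tubulin binding. Compounds were mixed with tubulin (4 μM or 8 μM) in general tubulin buffer and incubated 30 min. Readings were excitation 430/emission 510 nm or excitation 365/emission 465 nm, with kinetic reads from mixing. ΔF = stable emission minus tubulin-only fluorescence. Optimal wavelengths were set by wavelength scanning.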

A549 [28] = assay: Induction of microtubule disruption in human A549 cells assessed as multipolarization of spindle at 31 nM after 24 hrs by DAPI staining-based immunofluorescence microscopy; type: cell-based
Mus musculus = assay: Toxicity in BALB/c nude mouse xenografted with human A549 cells assessed as body weight at 2 mg/kg, ip administered every other day for 2 weeks; type: organism-based; design: dose 2 mg/kg, route intraperitoneal; details: in vivo, 336 h
How it was run: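 Female BALB/c nude mice, 5 weeks old, given 1 × 10⁷ A549 cells subcutaneously in the right flank. At about 100 mm³ tumor volume, randomized into groups of eight. Dosed ip at 2 mg/kg every other day for 2 weeks. Controls received normal saline with 0.5% DMSO and 5% Kolliphor HS 15. Body weight monitored throughout.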

A549 [29] = assay: Antitumor activity against human A549 cells xenografted in BALB/c nude mouse assessed as reduction in tumor volume at 2 mg/kg, ip administered every other day for 2 weeks (reference value: 1806.9 mm'3); type: functional; details: route intraperitoneal
A549 [30] = assay: Antimitotic activity in human A549 cells assessed as disorganized mitosis at 31 nM incubated for 24 hrs followed by cold treatment for 1 hr measured after 15 mins warm up by DAPI staining-based immunofluorescence microscopy; type: functional, cell-based; how it was run: as §6
A549 [31] = assay: Antimitotic activity in human A549 cells assessed as inhibition of microtubule reassembly in mitotic cells at 31 nM incubated for 24 hrs followed by cold treatment for 1 hr measured after 15 mins warm up by DAPI staining-based immunofluorescence microscopy; type: functional, cell-based; how it was run: as §6
A549 [32] = assay: Antimitotic activity in human A549 cells assessed as multinucleation at 31 nM incubated for 24 hrs followed by cold treatment for 1 hr measured after 15 mins warm up by DAPI staining-based immunofluorescence microscopy; type: functional, cell-based; how it was run: as §6
A549 [33] = assay: Antimitotic activity in human A549 cells assessed as multipolarization of spindle at 31 nM incubated for 24 hrs followed by cold treatment for 1 hr measured after 15 mins warm up by DAPI staining-based immunofluorescence microscopy; type: functional, cell-based; how it was run: as §6
A549 [34] = assay: Antitumor activity against human A549 cells xenografted in BALB/c nude mouse assessed as reduction in tumor weight at 2 mg/kg, ip administered every other day for 2 weeks (reference value: 1.446 gm); type: functional; details: route intraperitoneal

Row | Structure (SMILES) | IC50 [1] [nM] | Ratio IC50 (MCF7 [2]) | IC50 (A549 [3]) [nM] | IC50 (MCF7 [4]) [nM] | Ratio IC50 (A549 [5]) | IC50 (A2780 [7]) [nM] | Activity (A549 [9]) | IC50 (A549 [12]) [nM] | Ratio IC50 (A2780 [14]) | IC50 (HepG2) [nM] | IC50 (A2780 [15]) [nM] | Ratio IC50 [16] | IC50 (MCF7 [17]) [nM] | IC50 (SW480) [nM] | IC50 [18] [nM] | Activity (A549 [19]) | IC50 [20] [nM] | IC50 (Tubulin) [nM] | also measured
1 | CC[C@]1(O)C[C@H]2CN(CCc3c([nH]c4ccccc34)[C@@](C(=O)OC)(c3cc4c(cc3OC)N(C=O)[C@H]3[C@@](O)(C(=O)OC)[C@H](OC(C)=O)[C@]5(CC)C=CCN6CC[C@]43[C@@H]65)C2)C1 [VINCRISTINE] | 1900 | 1063 | 56 | 4300 | 4.7 | 930 | – | – | – | – | – | – | – | – | – | – | – | – | Activity (Tubulin (Homo sapiens) [6]): inactive
2 | COc1cc2c(c(OC)c1OC)-c1ccc(OC)c(=O)cc1[C@@H](NC(C)=O)CC2 [COLCHICINE] | – | – | – | – | – | – | Active | 50 | – | – | – | – | – | – | – | – | – | – | Activity (A549 [8]): 36.19%; Activity (A549 [10]): 6.93%; viability at 0.25 µM (A549 [11]): 19.2%; Activity (A549 [13]): 37.72%
3 | COc1ccc(/C=C/C(=O)c2ccccc2-c2ccc(F)cc2)cc1 | 230 | 0.29 | 210 | 120 | 1.1 | 690 | – | 140 | 4.1 | 93 | 170 | 1 | 670 | 61 | 53 | Active | 220 | 1800 | Activity (A549 [21]): Active
4 | COc1ccc(/C=C/C(=O)c2ccccc2-c2cccc(F)c2)cc1O | 57 | 0.03 | 180 | 2 | 16 | 230 | Active | 11 | 18 | 8 | 13 | 3.6 | 65 | 10 | 17 | Active | 16 | 490 | Activity (A549 [22]): Active; Activity (Tubulin (Homo sapiens) [23]): Active; Activity (A549 [24]): Active; inhibition (A549 [25]): Active; Activity (Tubulin (Homo sapiens) [26]): inactive; Activity (Tubulin (Homo sapiens) [27]): Dose-dependent effect; Activity (A549 [28]): Active; Activity (Mus musculus): Non-toxic; Activity (A549 [29]): 965.6 mm3; Activity (A549 [30]): Active; inhibition (A549 [31]): Active; Activity (A549 [32]): Active; Activity (A549 [33]): Active; Activity (A549 [34]): 0.641 g
